Laboratory results from ChEMBL document CHEMBL4196175, “First SAR Study for Overriding NRAS Mutant Driven Acute Myeloid Leukemia” (J Med Chem, 2018).
The source made the active and inactive calls. The calls are words filed in the database; no cut-off is given here.

Legend:
[1] = target: T1, Mitogen-activated protein kinase kinase kinase kinase 2 (Homo sapiens, UniProt Q12851); assay: Inhibition of GCK (unknown origin) by radiometric biochemical kinase assay
T1 sequence (Q12851 whole entry): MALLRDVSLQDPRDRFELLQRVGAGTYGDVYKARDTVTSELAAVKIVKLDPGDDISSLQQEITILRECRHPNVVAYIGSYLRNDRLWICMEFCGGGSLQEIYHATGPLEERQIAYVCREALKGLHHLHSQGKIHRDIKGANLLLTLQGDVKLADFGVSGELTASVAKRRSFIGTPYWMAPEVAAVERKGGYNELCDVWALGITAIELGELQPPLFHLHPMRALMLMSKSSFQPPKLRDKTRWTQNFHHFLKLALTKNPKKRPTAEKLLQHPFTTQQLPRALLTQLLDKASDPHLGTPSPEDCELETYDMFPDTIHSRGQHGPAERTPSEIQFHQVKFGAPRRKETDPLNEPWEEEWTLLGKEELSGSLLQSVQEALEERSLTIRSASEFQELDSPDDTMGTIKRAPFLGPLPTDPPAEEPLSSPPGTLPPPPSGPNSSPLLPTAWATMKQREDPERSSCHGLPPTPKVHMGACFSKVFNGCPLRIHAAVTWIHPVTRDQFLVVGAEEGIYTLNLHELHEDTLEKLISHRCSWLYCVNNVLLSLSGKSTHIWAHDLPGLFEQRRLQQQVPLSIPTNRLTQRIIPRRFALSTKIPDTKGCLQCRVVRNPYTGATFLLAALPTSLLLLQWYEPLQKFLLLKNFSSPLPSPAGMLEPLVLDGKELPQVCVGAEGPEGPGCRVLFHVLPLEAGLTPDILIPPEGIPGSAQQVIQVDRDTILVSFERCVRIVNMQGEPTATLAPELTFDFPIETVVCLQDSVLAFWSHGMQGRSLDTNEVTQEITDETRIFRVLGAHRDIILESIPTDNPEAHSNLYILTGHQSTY

Activated CDC42 kinase 1 = Activated CDC42 kinase 1 (Homo sapiens, UniProt Q07912); assay: Inhibition of ACK1 (unknown origin) by radiometric biochemical kinase assay
Activated CDC42 kinase 1, sequence (Q07912 whole entry): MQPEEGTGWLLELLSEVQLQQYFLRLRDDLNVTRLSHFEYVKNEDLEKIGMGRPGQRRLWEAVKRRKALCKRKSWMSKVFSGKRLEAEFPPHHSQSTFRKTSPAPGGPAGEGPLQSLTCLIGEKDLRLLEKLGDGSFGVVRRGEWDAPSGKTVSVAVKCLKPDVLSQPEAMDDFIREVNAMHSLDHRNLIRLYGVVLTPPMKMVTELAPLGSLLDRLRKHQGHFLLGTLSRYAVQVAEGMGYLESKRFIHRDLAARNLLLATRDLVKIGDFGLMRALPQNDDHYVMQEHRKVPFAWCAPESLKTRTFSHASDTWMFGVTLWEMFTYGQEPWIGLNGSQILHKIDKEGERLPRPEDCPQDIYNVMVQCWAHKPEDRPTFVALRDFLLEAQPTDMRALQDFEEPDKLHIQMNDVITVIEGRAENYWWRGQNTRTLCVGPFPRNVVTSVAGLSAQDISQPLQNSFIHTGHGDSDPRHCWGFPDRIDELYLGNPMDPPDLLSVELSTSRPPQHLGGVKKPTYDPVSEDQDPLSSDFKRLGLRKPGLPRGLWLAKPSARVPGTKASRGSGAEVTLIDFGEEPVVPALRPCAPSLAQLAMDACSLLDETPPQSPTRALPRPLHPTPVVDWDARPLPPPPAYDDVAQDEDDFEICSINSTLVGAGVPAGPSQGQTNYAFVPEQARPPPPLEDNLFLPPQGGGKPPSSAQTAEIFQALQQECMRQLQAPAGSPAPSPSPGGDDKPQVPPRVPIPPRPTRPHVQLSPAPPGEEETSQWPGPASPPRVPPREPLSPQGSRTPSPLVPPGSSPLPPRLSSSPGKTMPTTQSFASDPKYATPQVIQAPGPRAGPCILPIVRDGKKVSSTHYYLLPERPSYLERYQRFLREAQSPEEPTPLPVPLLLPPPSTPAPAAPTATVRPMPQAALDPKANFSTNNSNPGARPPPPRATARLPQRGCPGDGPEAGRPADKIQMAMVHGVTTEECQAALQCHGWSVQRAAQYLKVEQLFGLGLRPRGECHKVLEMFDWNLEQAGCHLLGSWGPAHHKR

OCI-AML-3 [2] = assay: Growth inhibition of ACK1/GCK knockdown human OCI-AML3 cells harboring NRAS-Q61L mutant at 0.2 uM after 72 hrs by celltiter-glo assay; type: functional, cell-based
Mus musculus = species: Mus musculus; assay: Inhibition of ACK1/GCK in mouse BA/F3 cells assessed as reduction in NRAS-G12D mutant-mediated cell proliferation after 72 hrs by celltiter-glo assay; type: cell-based
[3] = Selectivity index, ratio of GI50 for parental human U937 cells to GI50 for human OCI-AML3 cells harboring NRAS-Q61L mutant
How it was run: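 Human AML lines OCI-AML3 (NRAS mutant) and U937 (NRAS wild-type) were exposed to inhibitors for 72 h. GI50 is the concentration giving half-maximal growth inhibition, averaged with SD (n = 3, duplicate). The index is the U937 GI50 divided by the OCI-AML3 GI50.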

OCI-AML-3 [4] = assay: Growth inhibition of human OCI-AML3 cells harboring NRAS-Q61L mutant after 72 hrs by celltiter-glo assay; type: functional; settings: OCI-AML-3, 72 h
[5] = Growth inhibition of parental mouse BA/F3 cells after 72 hrs by celltiter-glo assay; type: cell-based, BaF3
[6] = Growth inhibition of parental human U937 cells after 72 hrs by celltiter-glo assay; type: cell-based, U-937
OCI-AML-3 [7] = assay: Growth inhibition of ACK1/GCK knockdown human OCI-AML3 cells harboring NRAS-Q61L mutant at 0.5 uM after 72 hrs by celltiter-glo assay; type: functional, cell-based
OCI-AML-3 [8] = assay: Growth inhibition of ACK1/GCK knockdown human OCI-AML3 cells harboring NRAS-Q61L mutant at 0.05 uM after 72 hrs by celltiter-glo assay; type: functional, cell-based
[9] = Metabolic stability in mouse liver microsomes assessed as compound remaining at 1 uM after 30 mins; type: ADME, microsome; settings: read-out: Stability
[10] = Metabolic stability in rat liver microsomes assessed as compound remaining at 1 uM after 30 mins; type: ADME, microsome; settings: read-out: Stability
CYP3A4 = CYP3A4 (Homo sapiens, UniProt P08684); assay: Inhibition of CYP3A4 (unknown origin) assessed as activity remaining at 10 uM relative to control; type: ADME; settings: read-out: Activity
CYP3A4, sequence (P08684 whole entry): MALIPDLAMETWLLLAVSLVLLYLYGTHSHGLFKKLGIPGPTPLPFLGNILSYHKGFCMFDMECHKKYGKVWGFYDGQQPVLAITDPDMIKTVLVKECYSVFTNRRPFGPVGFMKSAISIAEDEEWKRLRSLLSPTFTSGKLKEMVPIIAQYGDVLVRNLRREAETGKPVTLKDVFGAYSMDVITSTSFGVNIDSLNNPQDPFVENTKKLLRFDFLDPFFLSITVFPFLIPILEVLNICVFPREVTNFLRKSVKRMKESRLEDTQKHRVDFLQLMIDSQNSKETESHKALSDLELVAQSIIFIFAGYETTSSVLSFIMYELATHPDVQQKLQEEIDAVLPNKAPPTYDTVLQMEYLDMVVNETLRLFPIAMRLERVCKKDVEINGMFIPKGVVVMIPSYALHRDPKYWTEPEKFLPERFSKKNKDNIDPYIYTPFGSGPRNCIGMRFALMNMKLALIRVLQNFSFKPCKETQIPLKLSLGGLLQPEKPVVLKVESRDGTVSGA

[11] = Metabolic stability in human liver microsomes assessed as compound remaining at 1 uM after 30 mins; type: ADME, microsome; settings: read-out: Stability
CYP2C9 = CYP2C9 (Homo sapiens, UniProt P11712); assay: Inhibition of CYP2C9 (unknown origin) assessed as activity remaining at 10 uM relative to control; type: ADME; settings: read-out: Activity
CYP2C9, sequence (P11712 whole entry): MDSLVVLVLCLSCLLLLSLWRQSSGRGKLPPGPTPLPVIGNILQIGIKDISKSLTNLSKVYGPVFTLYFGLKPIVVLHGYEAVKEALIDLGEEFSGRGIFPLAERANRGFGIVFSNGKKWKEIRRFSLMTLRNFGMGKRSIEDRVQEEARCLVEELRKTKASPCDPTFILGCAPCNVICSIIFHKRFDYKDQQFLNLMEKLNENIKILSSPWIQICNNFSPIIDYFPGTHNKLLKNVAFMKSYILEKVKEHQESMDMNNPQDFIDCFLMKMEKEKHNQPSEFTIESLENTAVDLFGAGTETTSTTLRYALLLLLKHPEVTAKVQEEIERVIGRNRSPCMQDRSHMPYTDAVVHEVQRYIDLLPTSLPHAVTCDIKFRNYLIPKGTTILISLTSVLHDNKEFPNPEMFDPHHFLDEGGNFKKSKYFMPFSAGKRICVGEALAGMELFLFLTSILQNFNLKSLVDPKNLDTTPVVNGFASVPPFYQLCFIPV

CYP2D6 = CYP2D6 (Homo sapiens, UniProt P10635); assay: Inhibition of CYP2D6 (unknown origin) assessed as activity remaining at 10 uM relative to control; type: ADME; settings: read-out: Activity
CYP2D6, sequence (P10635 whole entry): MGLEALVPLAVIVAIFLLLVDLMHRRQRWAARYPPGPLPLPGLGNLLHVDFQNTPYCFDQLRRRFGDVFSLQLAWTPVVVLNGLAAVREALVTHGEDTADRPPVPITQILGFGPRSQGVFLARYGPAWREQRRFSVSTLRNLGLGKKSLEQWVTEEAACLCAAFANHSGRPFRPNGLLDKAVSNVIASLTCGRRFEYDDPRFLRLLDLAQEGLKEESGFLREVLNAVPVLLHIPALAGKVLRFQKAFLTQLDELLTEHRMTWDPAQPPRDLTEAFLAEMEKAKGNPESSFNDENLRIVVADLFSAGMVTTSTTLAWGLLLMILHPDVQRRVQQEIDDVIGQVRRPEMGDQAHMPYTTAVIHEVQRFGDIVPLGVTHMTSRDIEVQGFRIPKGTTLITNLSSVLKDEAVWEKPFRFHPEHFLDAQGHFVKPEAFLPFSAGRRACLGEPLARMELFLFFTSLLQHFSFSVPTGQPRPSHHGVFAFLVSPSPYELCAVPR

[12] = Metabolic stability in dog liver microsomes assessed as compound remaining at 1 uM after 30 mins; type: ADME, Canis lupus familiaris, microsome; settings: read-out: Stability
CYP1A2 = target: T2, CYP1A2 (Homo sapiens, UniProt P05177); assay: Inhibition of CYP1A2 (unknown origin) assessed as activity remaining at 10 uM relative to control; type: ADME; settings: read-out: Activity
T2 sequence (P05177 whole entry): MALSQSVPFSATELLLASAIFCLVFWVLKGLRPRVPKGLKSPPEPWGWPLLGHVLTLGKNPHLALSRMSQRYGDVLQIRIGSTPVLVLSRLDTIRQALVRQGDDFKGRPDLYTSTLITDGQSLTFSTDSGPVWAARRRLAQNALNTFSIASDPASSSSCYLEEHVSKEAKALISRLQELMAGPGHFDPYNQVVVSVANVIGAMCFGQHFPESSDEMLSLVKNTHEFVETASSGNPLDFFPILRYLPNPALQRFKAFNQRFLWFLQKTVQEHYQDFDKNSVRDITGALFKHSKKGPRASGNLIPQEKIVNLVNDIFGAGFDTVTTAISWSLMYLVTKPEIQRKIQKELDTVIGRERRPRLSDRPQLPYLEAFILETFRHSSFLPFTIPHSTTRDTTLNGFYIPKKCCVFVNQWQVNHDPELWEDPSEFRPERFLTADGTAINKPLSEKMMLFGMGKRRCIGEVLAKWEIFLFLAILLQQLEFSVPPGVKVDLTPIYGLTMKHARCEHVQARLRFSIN

| SMILES | IC50 [1] | IC50 (Activated CDC42 kinase 1) | growth inhibition (GI) (OCI-AML-3 [2]) | GI50 (Mus musculus) | RatioGI50 [3] | GI50 (OCI-AML-3 [4]) | GI50 at 72 h [5] | GI50 at 72 h [6] | growth inhibition (GI) (OCI-AML-3 [7]) | growth inhibition (GI) (OCI-AML-3 [8]) | remaining at 0.5 h, 1 µM [9] | remaining at 0.5 h, 1 µM [10] | activity at 10 µM (CYP3A4) | remaining at 0.5 h, 1 µM [11] | activity at 10 µM (CYP2C9) | activity at 10 µM (CYP2D6) | remaining at 0.5 h, 1 µM [12] | activity at 10 µM (CYP1A2) |
| --- | --- | --- | --- | --- | --- | --- | --- | --- | --- | --- | --- | --- | --- | --- | --- | --- | --- | --- |
| Cc1ccc(Nc2ncc3c(n2)N(C)C(=O)N(c2cc(NC(=O)c4ccc(-n5cccc5)c(C(F)(F)F)c4)ccc2C)C3)cn1 | 0.024 µM | 0.01 µM | Active | 0.069 µM | 100 | 0.267 µM | 0.317 µM | > 25 µM | – | – | – | – | – | – | – | – | – | – |
| Cc1ccc(NC(=O)c2cccc(C(F)(F)F)c2)cc1N1Cc2cnc(NC3CCCCC3)nc2N(C)C1=O | 0.925 µM | 0.06 µM | – | 2.45 µM | – | – | 5.22 µM | – | – | – | – | – | – | – | – | – | – | – |
| Cc1ccc(Nc2ncc3c(n2)N(C)C(=O)N(c2cc(NC(=O)c4ccc(C)c(C(F)(F)F)c4)ccc2C)C3)cn1 | 0.039 µM | 0.02 µM | – | 0.387 µM | – | 0.394 µM | 0.87 µM | 19.4 µM | Active | – | – | – | – | – | – | – | – | – |
| Cc1ccc(Nc2ncc3c(n2)N(C)C(=O)N(c2cc(NC(=O)c4ccccc4)ccc2C)C3)cn1 | 1.08 µM | 0.021 µM | – | 1.47 µM | – | – | 2.7 µM | – | – | – | – | – | – | – | – | – | – | – |
| Cc1ccc(NC(=O)c2cccc(C(F)(F)F)c2)cc1N1Cc2cnc(NC3CC3)nc2N(C)C1=O | 0.042 µM | 0.035 µM | – | 0.547 µM | – | – | 5.06 µM | – | – | – | – | – | – | – | – | – | – | – |
| Cc1ccc(Nc2ncc3c(n2)N(C)C(=O)N(c2cc(NC(=O)c4cc(-n5cnc(C)c5)cc(C(F)(F)F)c4)ccc2C)C3)cn1 | 0.027 µM | 0.053 µM | – | 0.238 µM | – | – | > 5 µM | – | – | – | – | – | – | – | – | – | – | – |
| Cc1ccc(NC(=O)c2ccc(CN3CCC(N(C)C)C3)c(C(F)(F)F)c2)cc1N1Cc2cnc(Nc3cnn(C)c3)nc2N(C)C1=O (stereo not given) | 0.008 µM | 0.025 µM | – | 0.068 µM | – | – | 0.414 µM | – | – | – | – | – | – | – | – | – | – | – |
| Cc1ccc(NC(=O)c2cccc(C(F)(F)F)c2)cc1N1Cc2cnc(Nc3ccccc3)nc2N(C)C1=O | 0.047 µM | 0.037 µM | – | 0.38 µM | – | – | 1.79 µM | – | – | – | – | – | – | – | – | – | – | – |
| CCN1CCN(C(=O)c2ccc(Nc3ncc4c(n3)N(C)C(=O)N(c3cc(NC(=O)c5ccc(CN6CCC(N(C)C)C6)c(C(F)(F)F)c5)ccc3C)C4)cn2)CC1 (stereo not given) | 0.014 µM | 0.021 µM | – | 0.094 µM | – | – | 0.704 µM | – | – | – | – | – | – | – | – | – | – | – |
| CC(=O)N1CCN(c2ccc(Nc3ncc4c(n3)N(C)C(=O)N(c3cc(NC(=O)c5ccc(CN6CCC(N(C)C)C6)c(C(F)(F)F)c5)ccc3C)C4)cn2)CC1 (stereo not given) | 0.016 µM | 0.025 µM | – | 0.041 µM | – | – | 0.187 µM | – | – | – | – | – | – | – | – | – | – | – |
| Cc1ccc(NC(=O)c2cccc(C(F)(F)F)c2)cc1N1Cc2cnc(Nc3cnn(C)c3)nc2N(C)C1=O | 0.006 µM | 0.02 µM | – | 0.1 µM | – | 0.042 µM | 0.352 µM | 1.12 µM | – | Active | 73.3% | 98.4% | > 100% | 78.8% | 42.9% | 78.8% | 71.3% | 88% |
| CCN1CCN(c2ccc(Nc3ncc4c(n3)N(C)C(=O)N(c3cc(NC(=O)c5cccc(C(F)(F)F)c5)ccc3C)C4)cc2)CC1 | 0.008 µM | 0.02 µM | – | 0.083 µM | – | 0.04 µM | 0.559 µM | 0.839 µM | – | Active | 20.9% | 19.7% | > 100% | 46.7% | 34.3% | 79.8% | 21.3% | 92.1% |
| Cc1ccc(NC(=O)c2cccc(C(F)(F)F)c2)cc1N1Cc2cnc(NCCO)nc2N(C)C1=O | 0.033 µM | 0.021 µM | – | 0.29 µM | – | 0.367 µM | 3.29 µM | 8.53 µM | Active | – | – | – | – | – | – | – | – | – |
| Cc1cc(Nc2ncc3c(n2)N(C)C(=O)N(c2cc(NC(=O)c4ccc(CN5CCC(N(C)C)C5)c(C(F)(F)F)c4)ccc2C)C3)n(C)n1 (stereo not given) | 0.017 µM | 0.011 µM | – | 0.123 µM | – | – | 0.509 µM | – | – | – | – | – | – | – | – | – | – | – |
| CCN1CCN(c2ccc(Nc3ncc4c(n3)N(C)C(=O)N(c3cc(NC(=O)c5cccc(C(F)(F)F)c5)ccc3C)C4)cn2)CC1 | 0.007 µM | 0.028 µM | – | 0.071 µM | – | 0.03 µM | 0.264 µM | 1.41 µM | – | Active | 21.2% | 19.2% | > 100% | 29.8% | 23% | 68% | 21.4% | 89.7% |
| Cc1ccc(Nc2ncc3c(n2)N(C)C(=O)N(c2cc(NC(=O)c4cc(N5CCOCC5)cc(C(F)(F)F)c4)ccc2C)C3)cn1 | 0.045 µM | 0.026 µM | Active | 0.284 µM | – | 0.26 µM | 1.65 µM | 2.81 µM | – | – | – | – | – | – | – | – | – | – |
| Cc1ccc(Nc2ncc3c(n2)N(C)C(=O)N(c2cc(NC(=O)c4cc(N5CCC(O)CC5)cc(C(F)(F)F)c4)ccc2C)C3)cn1 | 0.072 µM | 0.04 µM | Active | 0.118 µM | – | 0.143 µM | 0.671 µM | 2.18 µM | – | – | – | – | – | – | – | – | – | – |
| Cc1ccc(Nc2ncc3c(n2)N(C)C(=O)N(c2cc(NC(=O)c4ccc(CN5CCN(C)CC5)c(C(F)(F)F)c4)ccc2C)C3)cn1 | 0.005 µM | 0.026 µM | – | 0.316 µM | – | – | 0.818 µM | – | – | – | – | – | – | – | – | – | – | – |
| Cc1ccc(Nc2ncc3c(n2)N(C)C(=O)N(c2cc(NC(=O)c4ccc(N5CCN(C)CC5)c(C(F)(F)F)c4)ccc2C)C3)cn1 | 0.01 µM | 0.028 µM | – | 0.341 µM | – | – | 0.685 µM | – | – | – | – | – | – | – | – | – | – | – |
